From article PMC3809033 (Clinical pharmacology and therapeutics, 2011) come the findings set out here.

One assay concerns the target 5-HT2A receptor (Homo sapiens, UniProt P28223). The experiment in a line: inositol phosphate release, antagonist mode. The assay is classed as cell-based. The conditions noted are these: receptor activated by 1 μmol/l 5-HT.
Another assay has as its target serotonin transporter (Homo sapiens, UniProt P31645). The experiment in a line: radioligand competition binding. Conditions: read-out: [drawing 1] / In vitro; Cheng-Prusoff; details in supplement. An outline of the steps:
(§1)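 Test compound (purity >98%) was run in competition against radioligand binding at six concentrations from 10 nmol/l to 100 μmol/l to build concentration–response curves. IC50 (50% displacement of bound radioligand) was obtained by nonlinear fitting. Ki was derived with Cheng–Prusoff, using free radioligand concentration and each radioligand's KD, and expressed as pKi.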
A general note: Loss of bound radioactivity is the signal in a displacement assay; it reports binding, not function.

Assay [1] has as its target norepinephrine transporter (Homo sapiens, UniProt P23975). The experiment in a line: radioligand competition binding. The conditions noted are these: read-out: [drawing 1] / In vitro; Cheng-Prusoff; details in supplement. An outline of the steps: as §1
In the next assay the target is T1, 5-HT2C receptor (Homo sapiens, UniProt P28335).
T1 sequence (P28335 33-458): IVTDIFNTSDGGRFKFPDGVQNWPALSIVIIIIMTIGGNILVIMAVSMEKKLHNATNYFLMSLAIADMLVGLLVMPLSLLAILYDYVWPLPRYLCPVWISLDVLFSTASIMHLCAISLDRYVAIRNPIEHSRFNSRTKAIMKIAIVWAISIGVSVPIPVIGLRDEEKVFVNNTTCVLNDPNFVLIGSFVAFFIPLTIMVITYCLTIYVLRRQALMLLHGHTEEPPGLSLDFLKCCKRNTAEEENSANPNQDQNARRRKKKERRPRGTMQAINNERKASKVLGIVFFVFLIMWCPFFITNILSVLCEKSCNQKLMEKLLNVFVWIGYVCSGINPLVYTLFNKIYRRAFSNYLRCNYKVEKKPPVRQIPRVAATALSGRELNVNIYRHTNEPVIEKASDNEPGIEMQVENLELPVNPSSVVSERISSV
The experiment in a line: radioligand competition binding. The conditions noted are these: read-out: [drawing 1] / In vitro; Cheng-Prusoff; details in supplement. An outline of the steps: as §1

The target in assay [2] is dopamine transporter (DAT) (Homo sapiens, UniProt Q01959). The experiment in a line: radioligand competition binding. The conditions noted are these: read-out: [drawing 1] / In vitro; Cheng-Prusoff; details in supplement. An outline of the steps:
as §1

For another assay, the target named is 5-HT2B receptor (Homo sapiens, UniProt P41595). The experiment in a line: radioligand competition binding. Conditions: read-out: [drawing 1] / In vitro; Cheng-Prusoff; details in supplement. The essentials:
as §1

Another assay addresses 5-HT7 receptor (Homo sapiens, UniProt P34969). The experiment in a line: radioligand competition binding. Conditions: read-out: [drawing 1] / In vitro; Cheng-Prusoff; details in supplement. The essentials:
as §1

The target in a further assay is 5-HT6 receptor (Homo sapiens, UniProt P50406). The experiment in a line: radioligand competition binding. Conditions: read-out: [drawing 1] / In vitro; Cheng-Prusoff; details in supplement. The essentials: as §1
Chain of 5-HT6 receptor (P50406 whole entry): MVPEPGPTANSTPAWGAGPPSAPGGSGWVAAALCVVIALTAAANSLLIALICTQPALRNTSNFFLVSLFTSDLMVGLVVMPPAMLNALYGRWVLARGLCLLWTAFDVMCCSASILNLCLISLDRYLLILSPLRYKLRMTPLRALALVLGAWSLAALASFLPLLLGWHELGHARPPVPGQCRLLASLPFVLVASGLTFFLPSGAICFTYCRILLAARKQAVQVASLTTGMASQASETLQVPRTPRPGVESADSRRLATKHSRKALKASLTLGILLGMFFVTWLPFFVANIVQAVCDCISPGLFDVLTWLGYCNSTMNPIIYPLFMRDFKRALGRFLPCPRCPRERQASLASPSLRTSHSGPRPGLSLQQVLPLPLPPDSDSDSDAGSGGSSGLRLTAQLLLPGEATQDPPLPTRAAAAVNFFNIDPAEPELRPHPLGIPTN

One may read the Kb as the equilibrium dissociation constant of an antagonist, usually derived from a functional assay. A higher Kb goes with lower antagonist affinity.

Chain of dopamine transporter (DAT) (Q01959 whole entry): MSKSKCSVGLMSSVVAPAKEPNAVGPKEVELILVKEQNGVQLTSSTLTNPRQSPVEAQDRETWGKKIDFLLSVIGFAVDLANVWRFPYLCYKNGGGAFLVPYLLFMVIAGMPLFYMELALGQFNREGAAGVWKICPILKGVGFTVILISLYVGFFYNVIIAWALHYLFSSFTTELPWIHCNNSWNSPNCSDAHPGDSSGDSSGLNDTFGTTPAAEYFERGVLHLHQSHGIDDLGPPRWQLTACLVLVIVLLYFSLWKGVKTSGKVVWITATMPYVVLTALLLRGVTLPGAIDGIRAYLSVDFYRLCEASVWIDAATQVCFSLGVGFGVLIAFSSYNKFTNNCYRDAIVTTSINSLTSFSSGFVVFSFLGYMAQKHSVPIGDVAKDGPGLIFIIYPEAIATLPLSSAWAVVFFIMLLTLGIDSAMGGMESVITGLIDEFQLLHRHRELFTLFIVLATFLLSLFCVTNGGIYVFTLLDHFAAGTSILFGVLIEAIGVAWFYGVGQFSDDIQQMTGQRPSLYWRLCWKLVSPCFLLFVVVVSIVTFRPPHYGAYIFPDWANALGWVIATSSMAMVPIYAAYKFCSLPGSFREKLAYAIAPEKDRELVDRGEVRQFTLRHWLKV
Chain of norepinephrine transporter (P23975 whole entry): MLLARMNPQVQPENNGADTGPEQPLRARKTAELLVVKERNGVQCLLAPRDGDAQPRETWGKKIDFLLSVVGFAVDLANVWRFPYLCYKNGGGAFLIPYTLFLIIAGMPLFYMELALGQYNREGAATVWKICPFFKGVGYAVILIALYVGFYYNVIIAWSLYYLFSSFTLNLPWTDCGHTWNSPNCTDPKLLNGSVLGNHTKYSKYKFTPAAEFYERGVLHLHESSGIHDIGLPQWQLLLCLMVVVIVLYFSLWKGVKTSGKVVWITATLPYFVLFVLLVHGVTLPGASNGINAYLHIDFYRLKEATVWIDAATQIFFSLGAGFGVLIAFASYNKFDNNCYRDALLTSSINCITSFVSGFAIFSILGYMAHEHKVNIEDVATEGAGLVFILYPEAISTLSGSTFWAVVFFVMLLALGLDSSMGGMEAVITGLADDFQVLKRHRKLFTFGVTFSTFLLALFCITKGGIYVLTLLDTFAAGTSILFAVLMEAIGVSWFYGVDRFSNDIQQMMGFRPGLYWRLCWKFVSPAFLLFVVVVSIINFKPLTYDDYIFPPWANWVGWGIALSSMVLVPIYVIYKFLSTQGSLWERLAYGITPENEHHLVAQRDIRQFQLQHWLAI
Chain of 5-HT7 receptor (P34969 whole entry): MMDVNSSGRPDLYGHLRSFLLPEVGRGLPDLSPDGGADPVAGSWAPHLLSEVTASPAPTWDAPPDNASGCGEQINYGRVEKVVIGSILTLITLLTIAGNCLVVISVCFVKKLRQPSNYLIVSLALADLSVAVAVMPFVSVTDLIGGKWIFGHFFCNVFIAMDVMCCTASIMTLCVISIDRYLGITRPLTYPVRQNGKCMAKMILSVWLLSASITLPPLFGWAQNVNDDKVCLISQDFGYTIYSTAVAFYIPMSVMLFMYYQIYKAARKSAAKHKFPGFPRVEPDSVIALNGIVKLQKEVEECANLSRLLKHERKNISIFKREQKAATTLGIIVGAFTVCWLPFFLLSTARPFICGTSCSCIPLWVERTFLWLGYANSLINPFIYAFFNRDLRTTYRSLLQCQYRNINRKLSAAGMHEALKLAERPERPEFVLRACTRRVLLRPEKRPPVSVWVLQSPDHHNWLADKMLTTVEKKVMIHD
Chain of 5-HT2B receptor (P41595 whole entry): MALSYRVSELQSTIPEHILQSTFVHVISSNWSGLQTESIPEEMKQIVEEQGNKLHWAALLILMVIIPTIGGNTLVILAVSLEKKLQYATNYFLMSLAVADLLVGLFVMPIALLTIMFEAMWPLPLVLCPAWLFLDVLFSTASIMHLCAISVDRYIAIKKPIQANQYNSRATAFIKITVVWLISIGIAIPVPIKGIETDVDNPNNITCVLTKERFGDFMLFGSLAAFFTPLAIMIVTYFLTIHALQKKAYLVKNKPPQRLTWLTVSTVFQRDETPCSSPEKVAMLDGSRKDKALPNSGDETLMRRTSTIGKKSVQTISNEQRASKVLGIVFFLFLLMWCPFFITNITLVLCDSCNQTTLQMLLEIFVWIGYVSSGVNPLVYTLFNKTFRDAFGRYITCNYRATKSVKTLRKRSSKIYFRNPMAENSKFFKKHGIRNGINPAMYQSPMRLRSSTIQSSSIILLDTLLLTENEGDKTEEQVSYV
Chain of serotonin transporter (P31645 whole entry): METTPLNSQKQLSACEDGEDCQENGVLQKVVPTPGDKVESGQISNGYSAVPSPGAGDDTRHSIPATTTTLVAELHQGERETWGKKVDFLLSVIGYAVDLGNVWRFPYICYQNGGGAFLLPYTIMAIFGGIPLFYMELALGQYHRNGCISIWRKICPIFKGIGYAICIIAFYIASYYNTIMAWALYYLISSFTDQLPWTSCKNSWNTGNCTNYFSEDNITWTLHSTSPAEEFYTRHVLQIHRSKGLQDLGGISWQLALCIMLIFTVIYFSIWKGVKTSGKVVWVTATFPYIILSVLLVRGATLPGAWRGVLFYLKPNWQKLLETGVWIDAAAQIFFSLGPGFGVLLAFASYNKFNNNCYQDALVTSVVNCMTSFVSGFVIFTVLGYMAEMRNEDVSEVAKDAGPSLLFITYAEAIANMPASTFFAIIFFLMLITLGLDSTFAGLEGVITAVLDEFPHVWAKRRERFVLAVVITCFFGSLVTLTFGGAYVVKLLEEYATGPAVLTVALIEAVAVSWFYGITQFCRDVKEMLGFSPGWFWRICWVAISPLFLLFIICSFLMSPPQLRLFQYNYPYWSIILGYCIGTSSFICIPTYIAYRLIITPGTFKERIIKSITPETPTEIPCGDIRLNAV
Chain of 5-HT2A receptor (P28223 whole entry): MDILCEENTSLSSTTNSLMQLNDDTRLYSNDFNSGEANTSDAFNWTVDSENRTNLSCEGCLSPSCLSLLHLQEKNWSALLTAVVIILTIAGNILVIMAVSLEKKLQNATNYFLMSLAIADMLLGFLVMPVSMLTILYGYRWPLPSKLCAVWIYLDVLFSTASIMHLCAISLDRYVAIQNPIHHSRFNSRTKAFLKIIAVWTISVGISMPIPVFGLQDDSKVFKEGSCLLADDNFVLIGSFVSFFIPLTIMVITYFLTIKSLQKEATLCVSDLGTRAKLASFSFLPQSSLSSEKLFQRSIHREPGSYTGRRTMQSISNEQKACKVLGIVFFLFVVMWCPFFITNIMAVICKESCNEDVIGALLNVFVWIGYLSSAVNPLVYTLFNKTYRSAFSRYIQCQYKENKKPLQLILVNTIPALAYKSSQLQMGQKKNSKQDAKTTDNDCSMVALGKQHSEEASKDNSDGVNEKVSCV

`CN(C)CCC=C1c2ccccc2C=Cc2ccccc21` [cyclobenzaprine] registered an antagonist equilibrium constant (Kb) on 5-HT2A receptor of 28.8 ± 2.49 nM. Besides, the Ki stood at 108 nM at serotonin transporter; 36 nM in assay [1]; 57 nM on 5-HT2C receptor; 5490 nM in assay [2]; 154 nM on 5-HT2B receptor; 151 nM on 5-HT7 receptor. On 5-HT6 receptor, the Ki worked out at 145 nM.
